Values belong to the compound of their own block, whether it stands above or below them. Calls of active or inactive are those of the source. The calls are words filed in the database; no cut-off is given here.
What was measured:
[1] = Inhibition of Pseudomonas aeruginosa PvdP tyrosinase
[2] = molecular target: Mushroom tyrosinase (Agaricus bisporus, UniProt O42713+Q00024+C7FF04+C7FF05); experiment: Inhibition of mushroom tyrosinase
[3] = Selectivity ratio of IC50 for mushroom tyrosinase to IC50 for Pseudomonas aeruginosa PvdP tyrosinase
[4] = tested on: Pseudomonas aeruginosa; experiment: Inhibition of Pseudomonas aeruginosa PvdP tyrosinase up to 100 uM relative to control; settings: dose microM <=100
[5] = tested on: Pseudomonas aeruginosa; experiment: Non-competitive inhibition of Pseudomonas aeruginosa PvdP tyrosinase assessed as Vmax at 0.5 uM by Lineweaver-Burk double reciprocal plot analysis (reference value: 0.0155 1/min)
[6] = tested on: Pseudomonas aeruginosa; experiment: Non-competitive inhibition of Pseudomonas aeruginosa PvdP tyrosinase assessed as Km at 0.5 uM by Lineweaver-Burk double reciprocal plot analysis (reference value: 1.136 mM)
[7] = tested on: Pseudomonas aeruginosa PAO1; experiment: (§1) Inhibition of PvdP tyrosinase in Pseudomonas aeruginosa PAO1 assessed as reduction in pyoverdin production incubated for 24 hrs in low iron medium
How it was run: (§2)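 P. aeruginosa PAO1 grown 24 h in low-iron medium with a serial dilution of compound (200 - 0.79 µM; final DMSO 1%). Vehicle 1% DMSO as negative control. After incubation, pyoverdine read at 405 nm and cell growth at 600 nm.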

[8] = as §1; how it was run: as §2
[9] = tested on: Pseudomonas aeruginosa; experiment: Inhibition of Pseudomonas aeruginosa PvdP tyrosinase mutant at 1 uM
[10] = tested on: Pseudomonas aeruginosa; experiment: Non-competitive inhibition of Pseudomonas aeruginosa PvdP tyrosinase assessed as Km at 0.2 uM by Lineweaver-Burk double reciprocal plot analysis (reference value: 1.136 mM)
[11] = tested on: Pseudomonas aeruginosa; experiment: Non-competitive inhibition of Pseudomonas aeruginosa PvdP tyrosinase assessed as Vmax at 0.2 uM by Lineweaver-Burk double reciprocal plot analysis (reference value: 0.0155 1/min)

IC50 ([1]; read-out: IC50): 14.3 µM
Compound: CN(C)c1ccc(NC(=S)NCc2ccc(Cl)cc2)cc1

IC50 [1]: Not Active
Compound: CNC(=S)Nc1ccccc1

IC50 ([1]; read-out: IC50): 13.6 µM
Compound: Fc1ccc(CNC(=S)Nc2ccccc2)cc1

IC50 ([1]; read-out: IC50): 7.6 µM
IC50 [2]: > 500 µM
Compound: S=C(NCc1c(Cl)cccc1Cl)Nc1ccccc1
Ratio IC50 [3]: > 500

IC50 ([1]; read-out: IC50): 19.4 µM
Compound: S=C(NCc1ccccc1)Nc1ccccc1

IC50 ([1]; read-out: IC50): 7.9 µM
IC50 [2]: > 500 µM
Compound: S=C(NCc1ccccc1Cl)Nc1ccccc1
Ratio IC50 [3]: > 500

IC50 [1]: Not Active
inhibition [4]: < 50%
Compound: NC(=O)Nc1ccccc1 [PHENYLUREA]

IC50 ([1]; read-out: IC50): 23.5 µM
Compound: S=C(NCc1ccc(Br)cc1)Nc1ccccc1

Compound: S=C(NCc1ccc(Cl)cc1)Nc1ccccc1
Vmax [5]: 0.0111 min⁻¹
Km [6]: 1140 µM
IC50 ([1]; read-out: IC50): 0.57 µM
IC50 [2]: 328 µM
inhibition [7]: Dose-dependent effect
IC50 [8]: 44.9 µM
inhibition [9]: inactive
Km [10]: 1130 µM
Ratio IC50 [3]: > 500
Vmax [11]: 0.0126 min⁻¹

Compound: NC(=S)Nc1ccccc1 [PHENYLTHIOUREA]
IC50 ([1]; read-out: IC50): 174 µM

IC50 [1]: Not Active
Compound: C=CCNC(=S)Nc1ccccc1

IC50 ([1]; read-out: IC50): 22.3 µM
Compound: Cc1ccc(NC(=S)NCc2ccc(Cl)cc2)cc1

IC50 ([1]; read-out: IC50): 19.3 µM
Compound: COc1ccc(CN=C(S)Nc2ccccc2)cc1

IC50 [1]: Not Active
Compound: Fc1cccc(Cl)c1NC(=S)Nc1ccccc1

IC50 ([1]; read-out: IC50): 22.6 µM
Compound: Fc1ccc(CCNC(=S)Nc2ccccc2)cc1

— ChEMBL document CHEMBL4725313, “Development of phenylthiourea derivatives as allosteric inhibitors of pyoverdine maturation enzyme PvdP tyrosinase” (Bioorg Med Chem Lett, 2020)
